Experimental data of several laboratories.
Read-out: cell growth or viability

CCCN1C(=O)[C@H](CC(C)C)NC(=O)[C@@H](N(C)C(=O)[C@H](CC2CCC2)NC(=O)[C@@H]2C[C@@H](F)CN2C(=O)[C@@](C)(O)C(F)(F)F)CCCCNC(=O)C2(CC2)NC(=O)[C@@H]1Cc1cc(Cl)ccc1Cl  GI50 (NCI-H526; MTT; 5 days): 41 nM
COc1cccc(CNC[C@@](C)(O)[C@@H]2CC[C@@H](C)C[C@H]2OCc2ccccc2)c1  inhibition (MDA-MB-231; MTT; 30 µM, 72 h): 95.3%
Cc1c(C(=O)O)ccc2c3n(nc12)[C@@H]1[C@H](C3)N(CC2CC2)[C@@]2(C(=O)Nc3cc(Cl)ccc32)[C@H]1c1cccc(Cl)c1F  IC50 (hTERT-RPE1): 16 nM
O=C(C=Cc1ccccc1)Nc1cc(-c2ccnc(N3CCOCC3)c2)ccn1  inhibition (MDA-MB-231; MTT; 5 µM): 78.3%
Cc1c(Cc2ccccc2)c(=O)oc2c(C)c(OCC(=O)NN=Cc3ccc(Cl)cc3)ccc12  viability (MDA-MB-231; MTT; 1000 µg/mL): 17.1%
C[C@@H]1CC[C@@H]([C@](C)(O)CNCc2ccccc2F)[C@H](OCc2ccccc2)C1  inhibition (MDA-MB-231; MTT; 30 µM, 72 h): 44.1%
C[C@H](NC(=O)[C@H](CC(=O)NCC(C)(C)C)NC(=O)C(=O)c1c[nH]c2ccccc12)C(=O)NCc1ccc(F)cc1F  IC50 (A-375; resazurin; 48 h): 8870 nM
CC(=NNC(=O)COc1ccc2c(C)c(Cc3ccccc3)c(=O)oc2c1C)c1ccc(Br)cc1  viability (MDA-MB-231; MTT; 1000 µg/mL): 15.1%
Cc1cccc(/C=C/C(=O)Nc2cc(-c3ccnc(N4CCC(O)CC4)c3)ccn2)c1  inhibition (MDA-MB-231; MTT; 5 µM): 75.6%
CCNC(=S)NNC(=O)COc1ccc2c(C)c(CC)c(=O)oc2c1C  viability (MDA-MB-231; MTT; 125 µg/mL): 45%
C[C@@H]1CC[C@@H]([C@](O)(CNCc2ccccc2)COCc2ccc(F)cc2)[C@H](OCc2ccc(F)cc2)C1  inhibition (MDA-MB-231; MTT; 30 µM, 72 h): 101%
CCc1c(C)c2ccc(OCc3nnc(S)n3N)c(C)c2oc1=O  viability (MDA-MB-231; MTT; 1000 µg/mL): 5.38%
C=CC(=O)NC1CCN(c2ncc3ncnc(Nc4ccc(Oc5ccc6c(c5)ncn6C)c(C)c4)c3n2)CC1  EC50 (LCLC-103H): 2.82 nM
C=CCNC(=S)NNC(=O)COc1ccc2c(C)c(CC)c(=O)oc2c1C  viability (MDA-MB-231; MTT; 250 µg/mL): 5.87%
COc1ccc(CNC[C@](O)(COCc2ccc(OC)cc2)[C@@H]2CC[C@@H](C)C[C@H]2OCc2ccc(OC)cc2)cc1  inhibition (MDA-MB-231; MTT; 10 µM, 72 h): 96.8%
